Hits are enriched below; roughly 2.3% of the tested compounds scored in any of these assays.
LGR2 inh: inhibitors of bursicon-induced LGR2 CRE-luciferase signal, primary screen, cell-based, HEK293, CRE-luciferase reporter, bursicon stimulation; Drosophila bursicon receptor LGR2 (rickets); bursicon-stimulated, 4 h; inhibition, % at 9.99 µM; 0.35% of 380,000 active;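 active means drop in luminescence signal, shown as inhibition above about 50% in the replicate tests, limit read from the data, passing the limit was not always enough; inconclusive means probably only some replicates passing the limit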;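 further: agonist challenge used bursicon conditioned medium at about half maximal strength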
FN deposit inh: inhibitors of fibronectin matrix deposition, primary screen, AH1F cells, Alexa488-fibronectin fluorescence, plate reader; AH1F fibroblasts, overnight; inhibition, % at 12.6 µM; 0.086% of 350,000 active;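 active means mean inhibition across replicates of 30% or more, regardless of how many single replicates reach that level; inconclusive means mean under 30% yet at least half of replicates reach 30%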;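 further: positive control wells lacked labelled fibronectin entirely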
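Material: AH1F fibroblasts assembling fluorescent fibronectin matrix; amount: 10000 AH1F cells/well; medium: DMEM, 2% serum; reagent: Alexa488-fibronectin, 24 nM final in well; dosing: single compound dose, delivered by pin transfer; incubation: 1 h adhesion, overnight exposure; detection: fluorescence after three HBSS washes, excitation 485 nm, emission 525 nm; measure: fibronectin deposition inhibition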
TWEAK-Fn14 inh: inhibitors of TWEAK-Fn14 signaling, primary screen, luciferase reporter cells, uHTS | inhibition, % at 10 µM | 2% of 360,000 active | TWEAK-stimulated Fn14 reporter cells, luciferase luminescence, 8 h; in the data active means inhibition above about 50%
XiGFP reactiv: activators of inactive X chromosome reactivation, primary screen, imaging, XiGFP fibroblasts, GFP high-content imaging, set 2 | activation, % at 7.58 µM | XiGFP mouse fibroblasts, % GFP-positive cells imaging, 3 d; cells co-treated with 5-aza-dC sensitizer; scaled so ellipticine positive control = 100% | 0.055% of 360,000 active;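 active means mean normalized replicate activation at least 10% and every replicate at or above 10%; inconclusive means only one of the two criteria met; inactive means mean below 10% and not all replicates reach 10%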;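 further: 0% = median of on-plate neutral control wells and 100% = ellipticine 6 µM median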
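Assay system: SV40-immortalized XiGFP fibroblast cells, line 68-5-11; buffer or medium: DMEM plus 5-aza-dC sensitizer; compound: one concentration, pinned; timing: compounds 3 days, fix/stain 15 min at room temperature; benchmarks: positive control ellipticine, 6 µM final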
TROY signal inh: inhibitors of TROY-driven NF-kB signaling, primary screen, Q293 LMP1-TROYcd cells, NF-kB luciferase, uHTS | Q293 LMP1-TROYcd NF-kB luciferase reporter, 4 h | 0.98% of 360,000 active | inhibition, % at 10 µM | AID 1347056, 2019;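 active means compounds whose plate-normalised and pattern-corrected inhibition of the luciferase reporter signal at the single screening dose is 50% or more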
EWS-Fli block: EWS/Fli-driven NR0B1 reporter inhibitors, primary screen, A673 cells, NR0B1 luciferase, luminescence, MLPCN library. viability-normalised. inhibition, % at 12.6 µM. 0.67% of 350,000 active;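 active means mean inhibition of at least 50% after viability correction, with every replicate also passing that limit; inconclusive means mean reaches 50% but only one of two replicates passes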;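 further: firefly luciferase signal divided by Alamar Blue viability fluorescence both relative to DMSO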
An asterisk follows results filed as active; ? = inconclusive; nt = not tested or not shown.

SMILES	LGR2 inh	FN deposit inh	TWEAK-Fn14 inh	XiGFP reactiv	TROY signal inh	EWS-Fli block
CC(C)NC(=O)N(O)C1N(Cc2ccc3c(c2)OCO3)C(=S)SC1(C)C (stereo unspecified)	-19	nt	58*	nt	-7	nt
Cc1c(Nc2cc(Cl)c3nonc3c2[N+](=O)[O-])c(=O)n(-c2ccccc2)n1C	103*	5	50*	19*	84*	43
CCN(CC)S(=O)(=O)c1ccccc1/C=N\O	-9	nt	62*	nt	32	nt
Cc1cc(C(=O)Nc2ccc3c(c2)C(=O)N(C)[C@H]2CC[C@H](CC(=O)N[C@H](C)c4ccccc4)O[C@H]2CO3)no1	5	8	nt	0	nt	6
O=C(NCCc1ccccc1F)c1ccc2c(c1)OCCO2	102*	2	108*	0	86*	90*
O=C(COC(=O)c1ccccc1)NC1CCCC1	-43	1	12	0	-13	-15
CO[C@@H]1CN(C)C(=O)c2ccc(NC(C)=O)cc2OC[C@@H](C)N(Cc2ccccc2F)C[C@H]1C	-10	-13	nt	0	nt	5
Cc1ccc2c(c1)/C(=N/OS(=O)(=O)c1ccccc1)CCS2	nt	8	21	nt	-11	nt
Nc1ncnc2c1C1(CCCCC1)Cc1ccccc1-2	11	4	59*	0	59*	nt
COc1ccc(-n2nnnc2S(=O)(=O)CC(=O)N2CCCCC2)cc1	99*	13	96*	0	57*	-1
C[C@@H]1CN([C@@H](C)CO)C(=O)c2cc(NS(=O)(=O)c3cn(C)cn3)ccc2O[C@H]1CN(C)Cc1ccc(C(=O)O)cc1	-16	nt	nt	0	nt	3
CCOC(=O)c1ccc(NC(C)=O)c([N+](=O)[O-])c1	-7	3	59*	0	69*	-7
COc1ccc2c3c([nH]c2c1)[C@@H](CO)N(Cc1ccccc1)CC31CN(C(=O)c2cccnc2)C1	4	nt	nt	0	nt	17
O=C(CN1CCN(S(=O)(=O)c2ccccc2C(F)(F)F)CC1)NCc1cccs1	-13	3	2	0	0	3
Cc1nc([N+](=O)[O-])c(Br)n1Cc1ccc(Cl)c(Cl)c1	22	5	81*	2	31	54*
CC(C)c1noc2ncc(C(=O)c3cc(Cl)cc(Cl)c3O)cc12	nt	nt	10	nt	62*	nt
Cn1c(CN2CCCCC2)nc2cc(NC(=O)c3ccccc3Cl)ccc21	-25	nt	52*	nt	22	-39
CC(=O)Oc1ccc(/C=C2/CCc3ccccc3C2=O)cc1	55*	-6	88*	0	61*	74*
O=C(Nc1ccc(N2CCN(C(=O)c3ccccc3)CC2)cc1)c1ccc(Br)o1	nt	nt	-10	nt	-2	nt
O=[N+]([O-])c1ccc(N=Nc2ncc[nH]2)cc1	31	7	85*	7	11	63*
COc1ccccc1NC(=O)N1CC[C@@H]2[C@H]1c1cc(C#Cc3ccc(F)cc3)ccc1N(C)[C@@H]2CO	4	-12	nt	0	nt	4
C#CCOCCOCCOCCNc1nc(N2CCN(C(=O)CCCCCCCCCCNC(=O)[C@H](CCCCN)n3cc(C)nn3)CC2)nc(N2CCN(C(=O)CCCCCCCCCCNC(=O)[C@@H]([C@H](C)CC)n3cc(CCCCCN)nn3)CC2)n1	nt	nt	-71	nt	31	nt
O=C(C[C@@H]1C=C[C@@H](NC(=O)C2CCOCC2)[C@H](CO)O1)NCC1CC1	0	nt	nt	0	nt	-12
CC(CNC(=O)c1cc(COc2ccc3ncccc3c2)on1)c1ccccc1 (stereo unspecified)	0	10	60*	0	54*	39
O=C(Nc1ccc2oc(-c3ccncc3)nc2c1)c1ccc2c(c1)OCCO2	1	-2	-22	0	-16	-21
SMILES	LGR2 inh	FN deposit inh	TWEAK-Fn14 inh	XiGFP reactiv	TROY signal inh	EWS-Fli block
CC(=O)Nc1ccc(NC(=O)C2CC(=O)N(c3cccc(C)c3C)C2)cc1 (stereo unspecified)	nt	nt	-5	nt	6	nt
O=C(N[C@H]1CC[C@@H](CCNS(=O)(=O)c2cccc(Cl)c2)O[C@H]1CO)c1ccccc1	27	nt	nt	0	nt	0
C[C@@H]1CN([C@@H](C)CO)C(=O)CCCn2cc(nn2)CO[C@@H]1CN(C)Cc1ccncc1	8	-6	nt	0	nt	-5
COc1cc(OC)c2c(-c3cccc(-c4ccc(C(C)=O)cc4)c3)cc(=O)oc2c1	nt	nt	77*	nt	56*	nt
Cc1cc(C)c(-c2csc(NC(=O)/C=C/c3cccs3)n2)c(C)c1	4	3	69*	0	-5	nt
COc1ccc(C(=O)Nc2nnc(SCC(=O)Nc3ccc(NC(C)=O)cc3)s2)c(OC)c1	12	1	11	0	25	-83
CCCn1c2c(c(=N)c3c1CCC3)CCC2	10	-10	-24	0	-8	21
COc1ccc(C(=O)c2sc(Nc3ccccc3)nc2N)cc1OC	19	19	54*	0	30	14
CCCCC(=O)Nc1cc2nn(-c3ccc(OC)cc3)nc2cc1C	10	nt	-43	nt	-33	-60
CC(C)OCCCn1c(SCC(=O)N2CCCC2=O)nc2ccccc2c1=O	-22	nt	1	0	-25	-10
COc1ccc(C)cc1NC(=O)N1CCCc2ccccc21	-26	-4	55*	0	70*	8
CCC(=O)N1C[C@H](C)[C@@H](OC)CN(C)C(=O)c2ccc(NC(=O)Nc3ccc(Cl)cc3)cc2OC[C@@H]1C	0	6	nt	0	nt	53*
Nc1nc2ncc(C(=O)c3cc(Cl)cc(Cl)c3O)cc2s1	8	-7	-15	1	-7	5
O=C(N/N=C/c1ccc(Cl)cc1)c1cc(-c2cccnc2)nc2ccccc12	-12	-4	-18	0	18	52*
CCc1ccc(C(=O)COC(=O)CNC(=O)C2CCCCC2)cc1	-32	2	66*	0	76*	0
COc1ccc(C(=O)Nc2nnc(SCC(=O)NC3CCCC3)s2)c(OC)c1	-42	nt	74*	0	-25	nt
COc1ccc(S(=O)(=O)N2CCOc3ccccc32)cc1	4	21	6	1	0	56*
CC(=O)Nc1ccccc1N(CC(O)Cn1c2ccccc2c2ccccc21)S(=O)(=O)c1ccc(C)cc1 (stereo unspecified)	3	0	53*	0	11	-15
COC(=O)C[C@H]1C[C@@H]2c3cc(NS(=O)(=O)c4ccc(F)cc4)ccc3O[C@@H]2[C@H](CO)O1	9	5	nt	0	nt	0

Assay outcomes (PubChem BioAssay)
